{"source": "ChEMBL document CHEMBL1154662", "about": "“alphavbeta3 Integrin-targeting Arg-Gly-Asp (RGD) peptidomimetics containing oligoethylene glycol (OEG) spacers” (J Med Chem, 2009)", "key": {"Integrin alpha-V/beta-3": {"molecular_target": "Integrin alpha-V/beta-3 (Homo sapiens, UniProt P05106+P06756)", "assay": "Inhibition of human integrin alphav beta3 receptor by biotinylated vitronectin competitive binding assay", "format": "protein-complex assay", "method_in_brief": "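Placenta-derived human αvβ3 adsorbed at 500 ng/mL in Tris buffer (2 mM CaCl2, 1 mM MgCl2 and MnCl2, pH 7.5), 1 h RT, then blocked with 1% albumin. Incubated 30 min with excess biotinylated vitronectin plus graded compound. Bound ligand detected with anti-biotin–alkaline phosphatase and p-nitrophenyl phosphate at 405 nm. IC50 taken from pooled dose-response curves of at least two experiments.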"}, "[1]": {"molecular_target": "Integrin alpha-IIb/beta-3 (Homo sapiens, UniProt P05106+P08514)", "assay": "Inhibition of human integrin alpha2b beta3 receptor by fibrinogen competitive binding assay", "format": "protein-complex assay", "method_in_brief": "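Platelet αIIbβ3, affinity-purified, adsorbed at 1 μg/mL in Tris buffer (2 mM CaCl2, 1 mM MgCl2 and MnCl2, pH 7.5) for 1 h at room temperature, then blocked with 1% albumin. Exposed 30 min to excess biotinylated fibrinogen with varied compound levels. Detection used anti-biotin–alkaline phosphatase and p-nitrophenyl phosphate, read at 405 nm. IC50 derived from at least two pooled dose-response experiments.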"}, "Homo sapiens": {"species_on_record": "Homo sapiens", "assay": "Selectivity index, ratio of IC50 for human integrin alpha2b beta3 receptor to IC50 for human integrin alphav beta3 receptor"}, "HOP": {"system": "HOP", "assay": "Inhibition of HOP cell adhesion on vitronectin coated plate by colorimetric method", "format": "functional, cell-based", "details": "Homo sapiens", "method_in_brief": "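HOP cells (bone marrow stromal, second subculture) preincubated 1 h at 37 °C with compound (10-4 to 10-12 M final) in serum-free IMDM, then 100 μL of 32000 cells/mL seeded on wells coated with human plasma vitronectin (5 μg/mL); adhesion 30 min at 37 °C. Adherent cells read via p-nitrophenyl N-acetyl β-D-glucosaminide hydrolysis, 405 nm. Expressed as absorbance ratio to untreated cells; ≥2 experiments, n = 6 wells.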"}}, "note": "The source made the active and inactive calls. The calls are words filed in the database; no cut-off is given here."}
{"compound": "COCCOCCOCCOCC(=O)Nc1cc(C[C@H](NS(=O)(=O)c2cccc(C(F)(F)F)c2)C(=O)O)ccc1OCCCCNc1cc(C)ccn1", "values": [{"measurement": "IC50", "setting": "Integrin alpha-V/beta-3", "value": 0.5, "unit": "nM"}, {"measurement": "IC50", "setting": "[1]", "value": 61, "unit": "nM"}, {"measurement": "Ratio IC50", "setting": "Homo sapiens", "value": 122}]}
{"compound": "NCCCOc1ccc(C[C@H](NS(=O)(=O)c2cccc(C(F)(F)F)c2)C(=O)O)cc1N", "values": [{"measurement": "IC50", "setting": "Integrin alpha-V/beta-3", "value": 138, "unit": "nM"}, {"measurement": "IC50", "setting": "[1]", "value": 429, "unit": "nM"}, {"measurement": "Ratio IC50", "setting": "Homo sapiens", "value": 3.1}]}
{"compound": "NC(N)=NCCCOc1ccc(C[C@H](NS(=O)(=O)c2cccc(C(F)(F)F)c2)C(=O)O)cc1N", "values": [{"measurement": "IC50", "setting": "Integrin alpha-V/beta-3", "value": 7.6, "unit": "nM"}, {"measurement": "IC50", "setting": "[1]", "value": 27, "unit": "nM"}]}
{"compound": "Nc1cc(C[C@H](NS(=O)(=O)c2cccc(C(F)(F)F)c2)C(=O)O)ccc1OCCCCN=C1NCCCN1", "values": [{"measurement": "IC50", "setting": "Integrin alpha-V/beta-3", "value": 0.8, "unit": "nM"}, {"measurement": "IC50", "setting": "[1]", "value": 101, "unit": "nM"}]}
{"compound": "Cc1ccnc(NCCCCOc2ccc(C[C@H](NS(=O)(=O)c3cccc(C(F)(F)F)c3)C(=O)O)cc2N)c1", "values": [{"measurement": "Activity", "setting": "HOP", "value": "Active"}, {"measurement": "IC50", "setting": "Integrin alpha-V/beta-3", "value": 0.6, "unit": "nM"}, {"measurement": "IC50", "setting": "[1]", "value": 106, "unit": "nM"}, {"measurement": "Ratio IC50", "setting": "Homo sapiens", "value": 177}]}
{"compound": "Nc1cc(C[C@H](NS(=O)(=O)c2cccc(C(F)(F)F)c2)C(=O)O)ccc1OCCCNc1ccccn1", "values": [{"measurement": "IC50", "setting": "Integrin alpha-V/beta-3", "value": 1.2, "unit": "nM"}, {"measurement": "IC50", "setting": "[1]", "value": 36, "unit": "nM"}, {"measurement": "Ratio IC50", "setting": "Homo sapiens", "value": 30}]}
{"compound": "NCCCCOc1ccc(C[C@H](NS(=O)(=O)c2cccc(C(F)(F)F)c2)C(=O)O)cc1N", "values": [{"measurement": "IC50", "setting": "Integrin alpha-V/beta-3", "value": 428, "unit": "nM"}, {"measurement": "IC50", "setting": "[1]", "value": 154, "unit": "nM"}, {"measurement": "Ratio IC50", "setting": "Homo sapiens", "value": 0.35}]}
{"compound": "Nc1cc(C[C@H](NS(=O)(=O)c2cccc(C(F)(F)F)c2)C(=O)O)ccc1OCCCCNc1ccccn1", "values": [{"measurement": "IC50", "setting": "Integrin alpha-V/beta-3", "value": 1.4, "unit": "nM"}, {"measurement": "IC50", "setting": "[1]", "value": 70, "unit": "nM"}, {"measurement": "Ratio IC50", "setting": "Homo sapiens", "value": 50}]}
{"compound": "Cc1ccnc(NCCCCOc2ccc(C[C@H](NS(=O)(=O)c3cccc(C(F)(F)F)c3)C(=O)O)cc2NC(=O)COCCOCCOCCOCCOCCOCCN)c1", "values": [{"measurement": "IC50", "setting": "Integrin alpha-V/beta-3", "value": 0.8, "unit": "nM"}, {"measurement": "IC50", "setting": "[1]", "value": 38, "unit": "nM"}, {"measurement": "Ratio IC50", "setting": "Homo sapiens", "value": 47}]}
{"compound": "CC(=O)Nc1cc(C[C@H](NS(=O)(=O)c2cccc(C(F)(F)F)c2)C(=O)O)ccc1OCCCc1ccc2c(n1)NCCC2", "values": [{"measurement": "Activity", "setting": "HOP", "value": "Active"}, {"measurement": "IC50", "setting": "Integrin alpha-V/beta-3", "value": 0.6, "unit": "nM"}, {"measurement": "IC50", "setting": "[1]", "value": 71, "unit": "nM"}, {"measurement": "Ratio IC50", "setting": "Homo sapiens", "value": 118}]}
{"compound": "CC(=O)Nc1cc(C[C@H](NS(=O)(=O)c2cccc(C(F)(F)F)c2)C(=O)O)ccc1OCCCCNc1cc(C)ccn1", "values": [{"measurement": "IC50", "setting": "Integrin alpha-V/beta-3", "value": 0.7, "unit": "nM"}, {"measurement": "IC50", "setting": "[1]", "value": 38, "unit": "nM"}, {"measurement": "Ratio IC50", "setting": "Homo sapiens", "value": 54}]}
{"compound": "N=C(N)NCCCOc1ccc(C[C@H](NS(=O)(=O)c2cccc(C(F)(F)F)c2)C(=O)O)cc1N", "values": [{"measurement": "Ratio IC50", "setting": "Homo sapiens", "value": 3.5}]}
{"compound": "Nc1cc(C[C@H](NS(=O)(=O)c2cccc(C(F)(F)F)c2)C(=O)O)ccc1OCCCN=C1NCCCN1", "values": [{"measurement": "IC50", "setting": "Integrin alpha-V/beta-3", "value": 3.9, "unit": "nM"}, {"measurement": "IC50", "setting": "[1]", "value": 21.3, "unit": "nM"}]}
{"compound": "Nc1cc(C[C@H](NS(=O)(=O)c2cccc(C(F)(F)F)c2)C(=O)O)ccc1OCCCc1ccc2c(n1)NCCC2", "values": [{"measurement": "IC50", "setting": "Integrin alpha-V/beta-3", "value": 0.1, "unit": "nM"}, {"measurement": "IC50", "setting": "[1]", "value": 141, "unit": "nM"}, {"measurement": "Ratio IC50", "setting": "Homo sapiens", "value": 1410}]}
{"compound": "Cc1cccc(NCCCCOc2ccc(C[C@H](NS(=O)(=O)c3cccc(C(F)(F)F)c3)C(=O)O)cc2N)n1", "values": [{"measurement": "IC50", "setting": "Integrin alpha-V/beta-3", "value": 1.7, "unit": "nM"}, {"measurement": "IC50", "setting": "[1]", "value": 121, "unit": "nM"}, {"measurement": "Ratio IC50", "setting": "Homo sapiens", "value": 71}]}
{"compound": "Nc1cc(C[C@H](NS(=O)(=O)c2cccc(C(F)(F)F)c2)C(=O)O)ccc1OCCCNC1=NCCCN1", "values": [{"measurement": "Ratio IC50", "setting": "Homo sapiens", "value": 5.5}]}
{"compound": "Nc1cc(C[C@H](NS(=O)(=O)c2cccc(C(F)(F)F)c2)C(=O)O)ccc1OCCCCNC1=NCCCN1", "values": [{"measurement": "Ratio IC50", "setting": "Homo sapiens", "value": 126}]}
{"compound": "N=C(N)NCCC[C@H](NC(=O)CN)C(=O)NCC(=O)N[C@@H](CC(=O)O)C(=O)N[C@@H](CO)C(=O)O", "values": [{"measurement": "Activity", "setting": "HOP", "value": "Active"}]}
{"compound": "Nc1cc(C[C@H](NS(=O)(=O)c2cccc(C(F)(F)F)c2)C(=O)O)ccc1OCCCCc1ccc2c(n1)NCCC2", "values": [{"measurement": "IC50", "setting": "Integrin alpha-V/beta-3", "value": 1.1, "unit": "nM"}, {"measurement": "IC50", "setting": "[1]", "value": 355, "unit": "nM"}, {"measurement": "Ratio IC50", "setting": "Homo sapiens", "value": 323}]}
{"compound": "Cc1ccnc(NCCCCOc2ccc(C[C@H](NS(=O)(=O)c3cccc(C(F)(F)F)c3)C(=O)O)cc2NC(=O)COCCOCCOCCN)c1", "values": [{"measurement": "IC50", "setting": "Integrin alpha-V/beta-3", "value": 0.9, "unit": "nM"}, {"measurement": "IC50", "setting": "[1]", "value": 28, "unit": "nM"}, {"measurement": "Ratio IC50", "setting": "Homo sapiens", "value": 31}]}
{"compound": "N=C(N)NCCCCOc1ccc(C[C@H](NS(=O)(=O)c2cccc(C(F)(F)F)c2)C(=O)O)cc1N", "values": [{"measurement": "IC50", "setting": "Integrin alpha-V/beta-3", "value": 1.7, "unit": "nM"}, {"measurement": "IC50", "setting": "[1]", "value": 7.3, "unit": "nM"}, {"measurement": "Ratio IC50", "setting": "Homo sapiens", "value": 4.3}]}
